“And” between values parts separate entries of the source, which are not always exact repeats. Identical values can stand only once.
Tests used:
[1] = tested on: Trypanosoma brucei rhodesiense; assay: Antitrypanosomal activity against Trypanosoma rhodesiense infections in mice, 3.3 mg/kg administered subcutaneously; type: functional; conditions: route subcutaneous
Procedure, shortened: (§1)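 Six-week-old IUR/HA Swiss mice (30-32 g), 5 per dose, infected ip with 0.5 mL of a 1:50 000 dilution of heparinized heart blood from donor mice infected 3 days before (Wellcome CT strain). Single sc dose in peanut oil about 2 h post-inoculation. Deaths before day 4 counted toxic. ΔMST versus untreated controls; survivors at 30 days counted cured.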

[2] = tested on: Trypanosoma brucei rhodesiense; assay: Antitrypanosomal activity was evaluated against Trypanosoma rhodesiense infections in mice, at dose 1.6 mg/kg, administered subcutaneously; type: functional; conditions: route subcutaneous; procedure, shortened: as §1
[3] = tested on: Trypanosoma brucei rhodesiense; assay: Antitrypanosomal activity was evaluated against Trypanosoma rhodesiense infections in mice, at dose 212 mg/kg, administered subcutaneously; type: functional; conditions: route subcutaneous; procedure, shortened: as §1
[4] = tested on: Mus musculus; assay: Antitrypanosomal activity was evaluated against Trypanosoma rhodesiense infections in mice, at dose 13 mg/kg, administered subcutaneously; type: functional; conditions: route subcutaneous; procedure, shortened: as §1
[5] = tested on: Trypanosoma brucei rhodesiense; assay: Antitrypanosomal activity against Trypanosoma rhodesiense infections in mice, 6.6 mg/kg administered subcutaneously; type: functional; conditions: route subcutaneous; procedure, shortened: as §1
[6] = tested on: Mus musculus; assay: (§2) Antitrypanosomal activity was evaluated against Trypanosoma rhodesiense infections in mice, at dose 26 mg/kg, administered orally; Cures; type: functional
Procedure, shortened: (§3)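 Oral dosing of IUR/HA Swiss mice (six weeks old, 30-32 g) infected i.p. with Wellcome CT strain T. rhodesiense, with five mice per dose level. Survival was followed for 30 days. Deaths before day 4 were counted as toxic and 30-day survivors as cured. ΔMST is the difference in mean survival time between treated and control mice.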

[7] = tested on: Mus musculus; assay: as §2; type: functional; remark: listed apart in the source
[8] = tested on: Mus musculus; assay: Antitrypanosomal activity was evaluated against Trypanosoma rhodesiense infections in mice, at dose 26 mg/kg, administered orally; type: functional; conditions: route oral
[9] = tested on: Mus musculus; assay: Antitrypanosomal activity was evaluated against Trypanosoma rhodesiense infections in mice, at dose 212 mg/kg, administered subcutaneously; Cures; type: functional; conditions: route subcutaneous
Procedure, shortened: (§4)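 IUR/HA Swiss mice (six weeks old, 30-32 g) infected i.p. with Wellcome CT strain T. rhodesiense. A single subcutaneous dose in peanut oil was given about 2 h after inoculation, with five mice per dose level. Positive control was stilbamidine or 2-hydroxystilbamidine isethionate at 40 mg/kg. Deaths before day 4 were scored toxic, and 30-day survivors cured.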

[10] = tested on: Mus musculus; assay: Antitrypanosomal activity was evaluated against Trypanosoma rhodesiense infections in mice, at dose 106 mg/kg, administered orally; type: functional; conditions: route oral
[11] = tested on: Mus musculus; assay: (§5) Antitrypanosomal activity was evaluated against Trypanosoma rhodesiense infections in mice, at dose 424 mg/kg, administered orally; type: functional; conditions: route oral, 424 mg/kg; procedure, shortened: as §3
[12] = tested on: Mus musculus; assay: as §5; type: functional; conditions: route oral
[13] = tested on: Mus musculus; assay: Antitrypanosomal activity was evaluated against Trypanosoma rhodesiense infections in mice, at dose 106 mg/kg, administered orally; Cures; type: functional; procedure, shortened: as §3
[14] = tested on: Mus musculus; assay: Antitrypanosomal activity was evaluated against Trypanosoma rhodesiense infections in mice, at dose 424 mg/kg, administered orally; Cures; type: functional; procedure, shortened: as §3
[15] = tested on: Mus musculus; assay: Antitrypanosomal activity was evaluated against Trypanosoma rhodesiense infections in mice, at dose 0.8mg/kg, administered subcutaneously
[16] = tested on: Mus musculus; assay: Antitrypanosomal activity was evaluated against Trypanosoma rhodesiense infections in mice, at dose 13 mg/kg, administered subcutaneously;Toxic; type: functional; conditions: route subcutaneous; procedure, shortened: as §4
[17] = tested on: Trypanosoma brucei rhodesiense; assay: Antitrypanosomal activity was evaluated against Trypanosoma rhodesiense infections in mice, at dose 106 mg/kg, administered subcutaneously; type: functional; conditions: route subcutaneous; procedure, shortened: as §4
[18] = tested on: Trypanosoma brucei rhodesiense; assay: Antitrypanosomal activity was evaluated against Trypanosoma rhodesiense infections in mice, at dose 26 mg/kg, administered subcutaneously; type: functional; conditions: route subcutaneous; procedure, shortened: as §4
[19] = tested on: Trypanosoma brucei rhodesiense; assay: Antitrypanosomal activity against Trypanosoma rhodesiense infections in mice, 424 mg/kg administered subcutaneously; type: functional; conditions: route subcutaneous; procedure, shortened: as §4

| SMILES | Delta MST [1] [days] | Delta MST [2] [days] | Delta MST [3] [days] | Delta MST [4] [days] | Delta MST [5] [days] | Cures [6] | Delta MST [7] [days] | Delta MST [8] [days] | Cures [9] | Delta MST [10] [days] | Toxic [11] | Delta MST [12] [days] | Cures [13] | Cures [14] | Delta MST [15] [days] | Toxic [16] | Toxic [17] | Toxic [18] | Toxic [19] |
| --- | --- | --- | --- | --- | --- | --- | --- | --- | --- | --- | --- | --- | --- | --- | --- | --- | --- | --- | --- |
| CC1(C)N=C(N)N=C(N)N1c1ccc(/N=N/c2ccc(N3C(N)=NC(N)=NC3(C)C)cc2)cc1.Cl.Cl | 0.2 | 0 | 0.9 | 1.6 | 1 | 4 and 5 | 1.9 | 1 | 4 | 5.9 | 2 and 1 | 0.1 | 4 and 5 | 4 |  |  |  |  |  |
| CC1(C)N=C(N)N=C(N)N1c1cccc(NC(=O)Nc2cccc(N3C(N)=NC(N)=NC3(C)C)c2)c1.Cl.Cl | 0 | 0 |  |  | 0 |  |  |  |  |  |  |  |  |  | 0.2 | 3 | 5 | 5 | 5 |

Reference: ChEMBL document CHEMBL1122854, “Novel bis[1,6-dihydro-6,6-dimethyl-1,3,5-triazine-2,4-diamines] as antitrypanosomal agents” (1985)
